Laboratory results from ChEMBL document CHEMBL3627671, “Novel derivatives of nitro-substituted salicylic acids: Synthesis, antimicrobial activity and cytotoxicity” (Bioorg Med Chem, 2015).

What was measured:
Type in all cases: functional
[1] = system: Mycobacterium tuberculosis; test: Antimycobacterial activity against Mycobacterium tuberculosis H37Rv 331/88 after 14 days; details: H37Rv 331/88, 336 h
[2] = system: Mycobacterium tuberculosis; test: Antimycobacterial activity against Mycobacterium tuberculosis H37Rv 331/88 after 21 days; details: H37Rv 331/88, 504 h
Mycobacterium avium [3] = test: Antimycobacterial activity against Mycobacterium avium 330/80 after 14 days; details: 330/80, 336 h
Mycobacterium avium [4] = test: Antimycobacterial activity against Mycobacterium avium 330/80 after 21 days; details: 330/80, 504 h
Mycobacterium kansasii [5] = test: Antimycobacterial activity against Mycobacterium kansasii 235/80 after 7 days; details: 235/80, 168 h
In short: (§1)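 Šula's semisynthetic medium micromethod at 37 °C, read after 7, 14 and 21 days. The 1.0 McFarland suspension was diluted 10^-4. MIC determined. 6509/96 is a clinical isolate.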

Mycobacterium kansasii [6] = test: Antimycobacterial activity against Mycobacterium kansasii 235/80 after 14 days; details: 235/80, 336 h; in short: as §1
Mycobacterium kansasii [7] = test: Antimycobacterial activity against Mycobacterium kansasii 235/80 after 21 days; details: 235/80, 504 h; in short: as §1
Mycobacterium kansasii [8] = test: Antimycobacterial activity against Mycobacterium kansasii 6509/96 after 7 days; details: 6509/96, 168 h; in short: as §1
Mycobacterium kansasii [9] = test: Antimycobacterial activity against Mycobacterium kansasii 6509/96 after 14 days; details: 6509/96, 336 h; in short: as §1
Mycobacterium kansasii [10] = test: Antimycobacterial activity against Mycobacterium kansasii 6509/96 after 21 days; details: 6509/96, 504 h; in short: as §1
Staphylococcus aureus [11] = test: Antibacterial activity against Staphylococcus aureus CCM 4516/08 after 24 hrs by microdilution broth method; details: CCM 4516/08, 24 h
Staphylococcus aureus [12] = test: Antibacterial activity against Staphylococcus aureus CCM 4516/08 after 48 hrs by microdilution broth method; details: CCM 4516/08, 48 h
Staphylococcus aureus [13] = test: Antibacterial activity against methicillin-resistant Staphylococcus aureus H 5996/08 after 24 hrs by microdilution broth method; details: H 5996/08, 24 h
Staphylococcus aureus [14] = test: Antibacterial activity against methicillin-resistant Staphylococcus aureus H 5996/08 after 48 hrs by microdilution broth method; details: H 5996/08, 48 h
[15] = system: Staphylococcus epidermidis; test: Antibacterial activity against Staphylococcus epidermidis H 6966/08 after 24 hrs by microdilution broth method; details: H 6966/08, 24 h
In short: (§2)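 Mueller-Hinton broth microdilution (modified M07-A07), pH 7.4 (±0.2). Compounds dissolved in DMSO, tested at final 500 to 0.49 µmol/L. Inoculum in sterile water matched to 0.5 McFarland. Incubated in the dark, humid atmosphere, 35 °C, read at 24 and 48 h visually and at 540 nm. MIC taken as ≥95% growth reduction (IC95) versus control.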

[16] = system: Staphylococcus epidermidis; test: Antibacterial activity against Staphylococcus epidermidis H 6966/08 after 48 hrs by microdilution broth method; details: H 6966/08, 48 h; in short: as §2
Enterococcus sp. [17] = test: Antibacterial activity against Enterococcus sp. J 14365/08 after 24 hrs by microdilution broth method; details: J 14365/08, 24 h; in short: as §2
Enterococcus sp. [18] = test: Antibacterial activity against Enterococcus sp. J 14365/08 after 48 hrs by microdilution broth method; details: J 14365/08, 48 h; in short: as §2
Escherichia coli [19] = test: Antibacterial activity against Escherichia coli CCM4517 after 24 hrs by microdilution broth method; details: CCM4517, 24 h; in short: as §2
Escherichia coli [20] = test: Antibacterial activity against Escherichia coli CCM4517 after 48 hrs by microdilution broth method; details: CCM4517, 48 h; in short: as §2
Klebsiella pneumoniae [21] = test: Antibacterial activity against Klebsiella pneumoniae D 11750/08 after 24 hrs by microdilution broth method; details: D 11750/08, 24 h; in short: as §2
Klebsiella pneumoniae [22] = test: Antibacterial activity against Klebsiella pneumoniae D 11750/08 after 48 hrs by microdilution broth method; details: D 11750/08, 48 h; in short: as §2
Klebsiella pneumoniae [23] = test: Antibacterial activity against ESBL-positive Klebsiella pneumoniae J 14368/08 after 24 hrs by microdilution broth method; details: J 14368/08, 24 h; in short: as §2
Klebsiella pneumoniae [24] = test: Antibacterial activity against ESBL-positive Klebsiella pneumoniae J 14368/08 after 48 hrs by microdilution broth method; details: J 14368/08, 48 h; in short: as §2
Pseudomonas aeruginosa [25] = test: Antibacterial activity against Pseudomonas aeruginosa CCM 1961 after 24 hrs by microdilution broth method; details: CCM 1961, 24 h; in short: as §2
Pseudomonas aeruginosa [26] = test: Antibacterial activity against Pseudomonas aeruginosa CCM 1961 after 48 hrs by microdilution broth method; details: CCM 1961, 48 h; in short: as §2
Candida albicans [27] = test: Antifungal activity against Candida albicans ATCC 44859 after 24 hrs by microdilution broth method; details: ATCC 44859, 24 h
In short: (§3)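 CLSI M27-A3 broth microdilution in RPMI 1640 with glutamine, buffered to pH 7.0 with MOPS; DMSO diluent. Yeast inoculum 5 × 10^3 ± 0.2 CFU/mL. Moulds grown on Sabouraud agar 3–10 days before spore harvest, final inoculum 0.5-5 × 10^4 CFU/mL, checked in a Bürker chamber. Incubated dark, humid, 35 °C, read at 24 and 48 h visually and at 540 nm. MIC taken as ≥80% (yeasts) or ≥50% (filamentous) growth reduction versus control.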

Candida albicans [28] = test: Antifungal activity against Candida albicans ATCC 44859 after 48 hrs by microdilution broth method; details: ATCC 44859, 48 h; in short: as §3
Candida tropicalis [29] = test: Antifungal activity against Candida tropicalis 156 after 24 hrs by microdilution broth method; details: Candida tropicalis, 156, 24 h; in short: as §3
Candida tropicalis [30] = test: Antifungal activity against Candida tropicalis 156 after 48 hrs by microdilution broth method; details: Candida tropicalis, 156, 48 h; in short: as §3
Pichia kudriavzevii [31] = test: Antifungal activity against Candida krusei E28 after 24 hrs by microdilution broth method; details: E28, 24 h; in short: as §3
Pichia kudriavzevii [32] = test: Antifungal activity against Candida krusei E28 after 48 hrs by microdilution broth method; details: E28, 48 h; in short: as §3
Nakaseomyces glabratus [33] = test: Antifungal activity against Candida glabrata 20/I after 24 hrs by microdilution broth method; in short: as §3
Nakaseomyces glabratus [34] = test: Antifungal activity against Candida glabrata 20/I after 48 hrs by microdilution broth method; in short: as §3
Trichosporon asahii [35] = test: Antifungal activity against Trichosporon asahii 1188 after 24 hrs by microdilution broth method; details: Trichosporon asahii, 1188, 24 h; in short: as §3
Trichosporon asahii [36] = test: Antifungal activity against Trichosporon asahii 1188 after 48 hrs by microdilution broth method; details: Trichosporon asahii, 1188, 48 h; in short: as §3
Aspergillus fumigatus [37] = test: Antifungal activity against Aspergillus fumigatus 231 after 24 hrs by microdilution broth method; details: Aspergillus fumigatus, 231, 24 h; in short: as §3
Aspergillus fumigatus [38] = test: Antifungal activity against Aspergillus fumigatus 231 after 48 hrs by microdilution broth method; details: Aspergillus fumigatus, 231, 48 h; in short: as §3
Lichtheimia corymbifera [39] = test: Antifungal activity against Absidia corymbifera 272 after 24 hrs by microdilution broth method; details: Lichtheimia corymbifera, 272, 24 h; in short: as §3
Lichtheimia corymbifera [40] = test: Antifungal activity against Absidia corymbifera 272 after 48 hrs by microdilution broth method; details: Lichtheimia corymbifera, 272, 48 h; in short: as §3
[41] = system: Trichophyton mentagrophytes; test: Antifungal activity against Trichophyton mentagrophytes 445 after 24 hrs by microdilution broth method; details: Trichophyton mentagrophytes, 445, 24 h
[42] = system: Trichophyton mentagrophytes; test: Antifungal activity against Trichophyton mentagrophytes 445 after 48 hrs by microdilution broth method; details: Trichophyton mentagrophytes, 445, 48 h

Measured: MIC

O=C(Nc1ccc([N+](=O)[O-])cc1)c1ccc([N+](=O)[O-])cc1O
32 µM: Mycobacterium kansasii [7] | Mycobacterium kansasii [8] | Mycobacterium kansasii [9] | Mycobacterium kansasii [10]
8 µM: [1] | Mycobacterium kansasii [5]
500 µM: Enterococcus sp. [17] | Escherichia coli [19] | Klebsiella pneumoniae [21] | Klebsiella pneumoniae [23] | Pseudomonas aeruginosa [25]
16 µM: [2] | Mycobacterium kansasii [6]
62.5 µM: Mycobacterium avium [3] | Mycobacterium avium [4] | Staphylococcus aureus [11] | Staphylococcus aureus [12] | [15] | [16]
31.2 µM: Staphylococcus aureus [13] | Staphylococcus aureus [14]
> 500 µM: all other assays above
